Reference: ChEMBL document CHEMBL5724801, “EUbOPEN Chemogenomics Library - Multiplex” (2024)
Where “and” joins values, the source holds several entries; their conditions need not be identical. Identical values can stand only once.

system: Fibroblast; assay: Multiplex assay against human fibroblast; format: toxicity, cell-based; details: 12 h, 1 µM, compound concentration 1 uM
How it was run: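 Per cents of healthy-nucleus cells form the tubulin, mitochondrial-mass and membrane-permeability phenotype values. Live cells were stained at seeding with Hoechst33342, BioTracker Green Microtubule Cytoskeleton Dye, MitoTracker Red and Annexin V Alexa Fluor 680. After compound addition they were imaged on a CQ1 microscope at 37°C and 5% CO2, and CellPathfinder machine-learning gating split them into Hoechst high-intensity objects or normal cells, normal cells into healthy, pyknosed or fragmented nuclei, and pyknosed cells into mitotic or apoptotic.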

| Compound | Population Apoptotic (%) | Population Fragmented Nuclei (%) | Population Healthy Nuclei (%) | Population Hoechst High Intensity Objects (%) | Population Membrane Permeable-Phenotype (%) | Population Mitochondria Different-Phenotype (%) | Population Mitotic Cells (%) | Population Normal (%) | Population Pyknosed Nuclei (%) | Population Tubulin-Different-Phenotype (%) |
| --- | --- | --- | --- | --- | --- | --- | --- | --- | --- | --- |
| O=c1nc2[nH]c3ccccc3nc-2c(=O)[nH]1 [ALLOXAZINE] | 56% and 37% | 16% and 26% | 67% and 50% | 5% and 3% | 0% and 6% | 2% and 3% | 43% and 62% | 94% and 96% | 16% and 23% | 23% and 33% |
| CCCCC[C@H](O)/C=C/[C@H]1[C@H](O)CC(=O)[C@@H]1CCCCCCC(=O)O [ALPROSTADIL] | 61% and 43% | 16% and 23% | 71% and 57% | 0% and 4% | 0% and 10% | 1% and 2% | 38% and 56% | 99% and 95% | 12% and 18% | – |

same assay, conditions: 12 h, 1 µM, compound concentration 1 uM

| Compound | Total Cell Count |
| --- | --- |
| O=c1nc2[nH]c3ccccc3nc-2c(=O)[nH]1 [ALLOXAZINE] | 193 and 131 |
| CCCCC[C@H](O)/C=C/[C@H]1[C@H](O)CC(=O)[C@@H]1CCCCCCC(=O)O [ALPROSTADIL] | 150 and 169 |

same assay, conditions: 12 h, 10 µM, compound concentration 10 uM

| Compound | Population Apoptotic (%) | Population Fragmented Nuclei (%) | Population Healthy Nuclei (%) | Population Hoechst High Intensity Objects (%) | Population Membrane Permeable-Phenotype (%) | Population Mitochondria Different-Phenotype (%) | Population Mitotic Cells (%) | Population Normal (%) | Population Pyknosed Nuclei (%) | Population Tubulin-Different-Phenotype (%) |
| --- | --- | --- | --- | --- | --- | --- | --- | --- | --- | --- |
| O=c1nc2[nH]c3ccccc3nc-2c(=O)[nH]1 [ALLOXAZINE] | 33% and 41% | 23% and 41% | 60% and 38% | 4% and 1% | 3% | 5% and 15% | 66% and 58% | 95% and 98% | 15% and 20% | 23% and 57% |
| CCCCC[C@H](O)/C=C/[C@H]1[C@H](O)CC(=O)[C@@H]1CCCCCCC(=O)O [ALPROSTADIL] | 36% and 34% | – | 75% and 43% | – | 2% and 11% | 4% and 1% | 63% and 65% | 94% and 83% | 17% and 31% | 26% and 45% |

same assay, conditions: 12 h, 10 µM, compound concentration 10 uM

| Compound | Total Cell Count |
| --- | --- |
| O=c1nc2[nH]c3ccccc3nc-2c(=O)[nH]1 [ALLOXAZINE] | 158 and 86 |
| CCCCC[C@H](O)/C=C/[C@H]1[C@H](O)CC(=O)[C@@H]1CCCCCCC(=O)O [ALPROSTADIL] | 136 and 146 |

same assay, conditions: 24 h, 1 µM, compound concentration 1 uM

| Compound | Population Apoptotic (%) | Population Fragmented Nuclei (%) | Population Healthy Nuclei (%) | Population Hoechst High Intensity Objects (%) | Population Membrane Permeable-Phenotype (%) | Population Mitochondria Different-Phenotype (%) | Population Mitotic Cells (%) | Population Normal (%) | Population Pyknosed Nuclei (%) | Population Tubulin-Different-Phenotype (%) |
| --- | --- | --- | --- | --- | --- | --- | --- | --- | --- | --- |
| O=c1nc2[nH]c3ccccc3nc-2c(=O)[nH]1 [ALLOXAZINE] | 52% and 36% | 17% and 31% | 69% and 41% | 3% and 4% | 0% and 2% | 2% and 0% | 47% and 63% | 96% and 95% | 12% and 27% | 21% and 31% |
| CCCCC[C@H](O)/C=C/[C@H]1[C@H](O)CC(=O)[C@@H]1CCCCCCC(=O)O [ALPROSTADIL] | 25% and 43% | 15% and 22% | 73% and 53% | 0% and 2% | 0% and 8% | 1% and 8% | 75% and 56% | 99% and 97% | 10% and 24% | 15% and 40% |

same assay, conditions: 24 h, 1 µM, compound concentration 1 uM

| Compound | Total Cell Count |
| --- | --- |
| O=c1nc2[nH]c3ccccc3nc-2c(=O)[nH]1 [ALLOXAZINE] | 190 and 114 |
| CCCCC[C@H](O)/C=C/[C@H]1[C@H](O)CC(=O)[C@@H]1CCCCCCC(=O)O [ALPROSTADIL] | 147 and 165 |

same assay, conditions: 24 h, 10 µM, compound concentration 10 uM

| Compound | Population Apoptotic (%) | Population Fragmented Nuclei (%) | Population Healthy Nuclei (%) | Population Hoechst High Intensity Objects (%) | Population Membrane Permeable-Phenotype (%) | Population Mitochondria Different-Phenotype (%) | Population Mitotic Cells (%) | Population Normal (%) | Population Pyknosed Nuclei (%) | Population Tubulin-Different-Phenotype (%) |
| --- | --- | --- | --- | --- | --- | --- | --- | --- | --- | --- |
| O=c1nc2[nH]c3ccccc3nc-2c(=O)[nH]1 [ALLOXAZINE] | 47% and 64% | 19% and 45% | 64% and 32% | 3 | 0% | 2% and 7% | 52% and 35% | 96% | 15% and 21% | 22% and 50% |
| CCCCC[C@H](O)/C=C/[C@H]1[C@H](O)CC(=O)[C@@H]1CCCCCCC(=O)O [ALPROSTADIL] | 63% and 30% | 14% and 27% | 69% and 45% | – | 0% and 16% | 2% and 3% | 36% and 69% | 97% and 86% | 15% and 26% | – |

same assay, conditions: 24 h, 10 µM, compound concentration 10 uM

| Compound | Total Cell Count |
| --- | --- |
| O=c1nc2[nH]c3ccccc3nc-2c(=O)[nH]1 [ALLOXAZINE] | 153 and 82 |
| CCCCC[C@H](O)/C=C/[C@H]1[C@H](O)CC(=O)[C@@H]1CCCCCCC(=O)O [ALPROSTADIL] | 147 and 157 |

same assay, conditions: 48 h, 1 µM, compound concentration 1 uM

| Compound | Population Apoptotic (%) | Population Fragmented Nuclei (%) | Population Healthy Nuclei (%) | Population Hoechst High Intensity Objects (%) | Population Membrane Permeable-Phenotype (%) | Population Mitochondria Different-Phenotype (%) | Population Mitotic Cells (%) | Population Normal (%) | Population Pyknosed Nuclei (%) | Population Tubulin-Different-Phenotype (%) |
| --- | --- | --- | --- | --- | --- | --- | --- | --- | --- | --- |
| O=c1nc2[nH]c3ccccc3nc-2c(=O)[nH]1 [ALLOXAZINE] | 71% and 39% | 14% and 30% | 72% and 48% | 9% and 3% | 0% and 9% | 1% | 28% and 60% | 90% and 96% | 13% and 20% | 23% and 56% |
| CCCCC[C@H](O)/C=C/[C@H]1[C@H](O)CC(=O)[C@@H]1CCCCCCC(=O)O [ALPROSTADIL] | 32% and 55% | 18% and 26% | 62% and 51% | 1% and 3% | 1% and 6% | 4% and 8% | 67% and 44% | 98% and 96% | 18% and 21% | 30% and 44% |

same assay, conditions: 48 h, 1 µM, compound concentration 1 uM

| Compound | Total Cell Count |
| --- | --- |
| O=c1nc2[nH]c3ccccc3nc-2c(=O)[nH]1 [ALLOXAZINE] | 178 and 114 |
| CCCCC[C@H](O)/C=C/[C@H]1[C@H](O)CC(=O)[C@@H]1CCCCCCC(=O)O [ALPROSTADIL] | 152 and 162 |

same assay, conditions: 48 h, 10 µM, compound concentration 10 uM

| Compound | Population Apoptotic (%) | Population Fragmented Nuclei (%) | Population Healthy Nuclei (%) | Population Hoechst High Intensity Objects (%) | Population Membrane Permeable-Phenotype (%) | Population Mitotic Cells (%) | Population Normal (%) | Population Pyknosed Nuclei (%) | Population Tubulin-Different-Phenotype (%) | Total Cell Count |
| --- | --- | --- | --- | --- | --- | --- | --- | --- | --- | --- |
| O=c1nc2[nH]c3ccccc3nc-2c(=O)[nH]1 [ALLOXAZINE] | 55% and 45% | 26% and 49% | 61% and 36% | 6% and 2% | 2% and 3% | 44% and 54% | 93% and 97% | 11% and 13% | 29% and 51% | 164 and 81 |
| CCCCC[C@H](O)/C=C/[C@H]1[C@H](O)CC(=O)[C@@H]1CCCCCCC(=O)O [ALPROSTADIL] | 62% and 48% | 11% and 33% | 62% and 44% | – | – | 37% and 51% | 97% and 83% | 26% and 22% | 34% and 60% | 144 |

same assay, conditions: 48 h, 10 µM, compound concentration 10 uM

| Compound | Population Mitochondria Different-Phenotype (%) |
| --- | --- |
| CCCCC[C@H](O)/C=C/[C@H]1[C@H](O)CC(=O)[C@@H]1CCCCCCC(=O)O [ALPROSTADIL] | 7 |
